Measurements: ChEMBL document CHEMBL1130202, “Biologically active heteroarotinoids exhibiting anticancer activity and decreased toxicity” (J Med Chem, 1997)
Activity calls are given as the source filed them. No cut-off for these calls is given here.

Columns and labels:
Mus musculus [1] = species on record: Mus musculus; test: Total dose of 10% weight loss in mice at mid dose 2; format: functional
Mus musculus [2] = species on record: Mus musculus; test: Effect of compound on serum Alkaline phosphatase levels in mice at low dose on day 65; format: functional
Outline: (§1)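 Male B6D2F1 mice dosed daily by oral gavage in corn oil at low, mid 1, mid 2 or high dose. Blood sampled on set days (8, 29, 36, 65) for clinical chemistry, serum alkaline phosphatase and triglycerides. Group mean ± SD reported as % relative to vehicle 1; significance p < 0.05 versus corn oil vehicle.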

Mus musculus [3] = species on record: Mus musculus; test: Approximate day to 10% weight loss in mice at mid dose 1; format: functional
Outline: (§2)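 Male B6D2F1 mice dosed daily by gavage in corn oil; body weights followed to termination (day 65, or day 25 for TTNPB 0.01/0.05 mg/kg/day groups) and compared with the matching vehicle group. Value is approximate day of onset of 10% body weight reduction versus vehicle.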

Mus musculus [4] = species on record: Mus musculus; test: Effect of compound on thymus to body weight ratios in mice at mid dose 1 on day 65; format: functional
Outline: (§3)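 Male B6D2F1 mice were dosed daily by gavage in corn oil, with TTNPB given at 0.1–0.8 or 0.01/0.05 mg/kg/day. Thymus-to-body weight ratio (×1000) was taken at necropsy on day 65 against vehicle 1, or on day 25 for the 0.01/0.05 groups against vehicle 2. Mean ± SD of 4–8 animals, reported as % difference from vehicle.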

Mus musculus [5] = species on record: Mus musculus; test: Effect of compound on thymus to body weight ratios in mice at mid dose 2 on day 65; format: functional; outline: as §3
Mus musculus [6] = species on record: Mus musculus; test: Approximate day to 10% weight loss in mice at low dose; format: functional; outline: as §2
Mus musculus [7] = species on record: Mus musculus; test: Approximate day to 10% weight loss in mice at mid dose 2; format: functional; outline: as §2
Mus musculus [8] = species on record: Mus musculus; test: Average number of fractures per mouse at low dose
Mus musculus [9] = species on record: Mus musculus; test: Total dose of 10% weight loss in mice at low dose; format: functional
Mus musculus [10] = species on record: Mus musculus; test: Effect of compound on adrenal to body weight ratios in mice at low dose on day 65; format: functional
Outline: (§4)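 Male B6D2F1 mice dosed daily by gavage with compound in corn oil; vehicle 1 (corn oil) controls run to termination on day 65. Low, mid 1, mid 2 and high dose groups, with dosage increases partway through the study. Organ-to-body weight ratios (×1000) taken at necropsy on day 65, reported as mean ± SD for 4 to 8 animals and as % difference from vehicle.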

[11] = Mortality rate in mice in mid dose 2; format: ADME; settings: mouse, in vivo
Outline: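 Male B6D2F1 mice given compound daily by gavage in corn oil at the stated dose levels, with corn oil vehicle controls. Deaths counted as animals found dead or sacrificed moribund, with day(s) of death recorded. Heteroarotinoid groups ran to day 65 and low-dose reference groups to day 25.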

CC-B = test: Relative transcriptional activation activity relative to t-RA; format: functional, Homo sapiens
Outline: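 CC-B reporter cells (CC-1 cervical line carrying a CAT gene under a RARE with a tk promoter) were seeded at 4×10^5 cells/well in MEM with nonessential amino acids, pyruvate and 10% FBS, the serum lots having negligible t-RA by HPLC. Triplicate cultures were screened at 10^-6 M with 0.1% DMSO final. After 48 h, CAT activity ([3H]acetyl-CoA) per mg protein was taken as treated/control and expressed relative to t-RA. Average of three experiments.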

Mus musculus [12] = species on record: Mus musculus; test: Total dose of 10% weight loss in mice at mid dose 1; format: functional
Mus musculus [13] = species on record: Mus musculus; test: Effect of compound on right testicle to body weight ratios in mice at mid dose 2 on day 65; format: functional; outline: as §4
Mus musculus [14] = species on record: Mus musculus; test: Effect of compound on serum Alkaline phosphatase levels in mice at high dose on day 36; format: functional; outline: as §1
Mus musculus [15] = species on record: Mus musculus; test: Effect of compound on Spleen to body weight ratios in mice at mid dose 2 on day 65; format: functional; outline: as §4
Mus musculus [16] = species on record: Mus musculus; test: Effect of compound on serum triglycerides levels in mice at mid dose 1 on day 29; format: functional
Outline: (§5)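 Male B6D2F1 mice were gavaged daily with compound in corn oil at low, mid 1, mid 2 or high dose. Serum triglycerides and circulating white blood cells were measured on the stated day (8, 29, 36, 65). Values are group mean ± SD expressed as % relative to corn-oil vehicle, with significance at p ≤ 0.05.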

Mus musculus [17] = species on record: Mus musculus; test: Effect of compound on serum Alkaline phosphatase levels in mice at mid dose 2 on day 65; format: functional; outline: as §1
Mus musculus [18] = species on record: Mus musculus; test: Effect of compound on adrenal to body weight ratios in mice at mid dose 1 on day 65; format: functional; outline: as §4
Mus musculus [19] = species on record: Mus musculus; test: Total dose of 10% weight loss in mice at high dose; format: functional
Mus musculus [20] = species on record: Mus musculus; test: Effect of compound on serum triglycerides levels in mice at high dose on day 29; format: functional; outline: as §1
Mus musculus [21] = species on record: Mus musculus; test: Calculated 30-day maximally tolerated dose based on 10% weight loss in mice at mid dose 2; format: functional
Mus musculus [22] = species on record: Mus musculus; test: Average number of fractures per mouse at high dose
Mus musculus [23] = species on record: Mus musculus; test: Effect of compound on Spleen to body weight ratios in mice at mid dose 1 on day 65; format: functional; outline: as §4
Mus musculus [24] = species on record: Mus musculus; test: Effect of compound on adrenal to body weight ratios in mice at mid dose 2 on day 65; format: functional; outline: as §4
Mus musculus [25] = species on record: Mus musculus; test: Average number of fractures per mouse at mid dose 2
Mus musculus [26] = species on record: Mus musculus; test: Effect of compound on right testicle to body weight ratios in mice at low dose on day 65; format: functional; outline: as §4
Mus musculus [27] = species on record: Mus musculus; test: Effect of compound on thymus to body weight ratios in mice at low dose on day 65; format: functional; outline: as §3
Mus musculus [28] = species on record: Mus musculus; test: Calculated 30-day maximally tolerated dose based on 10% weight loss in mice at low dose; format: functional
Mus musculus [29] = species on record: Mus musculus; test: Calculated 30-day maximally tolerated dose based on 10% weight loss in mice at mid dose 1; format: functional
Mus musculus [30] = species on record: Mus musculus; test: Approximate day to 10% weight loss in mice at high dose; format: functional; outline: as §2
Mus musculus [31] = species on record: Mus musculus; test: Calculated 30-day maximally tolerated dose based on 10% weight loss in mice at high dose; format: functional
Mus musculus [32] = species on record: Mus musculus; test: Effect of compound on right testicle to body weight ratios in mice at mid dose 1 on day 65; format: functional; outline: as §4
Mus musculus [33] = species on record: Mus musculus; test: Skin scaling in mice at mid dose 2 with Hypervitaminosis; 0/16; format: functional, organism-based
Outline: (§6)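 Male B6D2F1 mice were dosed daily by gavage in corn oil and observed for skin scaling of the ears, mouth, nose, eyelids, feet, tail or ventral body. Results are given as affected animals over animals in the group, with the day of first observation.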

Mus musculus [34] = species on record: Mus musculus; test: Skin scaling in mice at low dose with Hypervitaminosis; 0/16; format: functional, organism-based; outline: as §6
Mus musculus [35] = species on record: Mus musculus; test: Fracture incidence in mouse at mid dose 1; 0/8
Mus musculus [36] = species on record: Mus musculus; test: Enlarged lymph in gross pathological observations in mice with hypervitaminosis A in mice at high dose with gross observations/total number of mice in group; 1/16; format: functional, organism-based
Mus musculus [37] = species on record: Mus musculus; test: Enlarged spleen in Gross pathological observations in mice with hypervitaminosis A at high dose with gross observations/total number of mice in group; 0/16; format: functional, organism-based
Mus musculus [38] = species on record: Mus musculus; test: Effect of compound on serum Alkaline phosphatase levels in mice at high dose on day 65; format: functional; outline: as §1
Mus musculus [39] = species on record: Mus musculus; test: Effect of compound on serum triglycerides levels in mice at low dose on day 8; format: functional; outline: as §5
Mus musculus [40] = species on record: Mus musculus; test: Effect of compound on serum triglycerides levels in mice at low dose on day 29; format: functional; outline: as §1

Row | SMILES | Dose (Mus musculus [1]) [mg/kg] | Activity (Mus musculus [2]) | Activity (Mus musculus [3]) | Activity (Mus musculus [4]) | Activity (Mus musculus [5]) | Activity (Mus musculus [6]) | Activity (Mus musculus [7]) | Activity (Mus musculus [8]) | Dose (Mus musculus [9]) [mg/kg] | Activity (Mus musculus [10]) | Relative activity (CC-B) | Dose (Mus musculus [12]) [mg/kg] | Activity (Mus musculus [13]) | Activity (Mus musculus [14]) | Activity (Mus musculus [15]) | Activity (Mus musculus [16]) | Activity (Mus musculus [17]) | Activity (Mus musculus [18]) | Dose (Mus musculus [19]) [mg/kg] | Activity (Mus musculus [20]) | other results
1 | C/C(=C\c1ccc(C(=O)O)cc1)c1ccc2c(c1)C(C)(C)CCO2 | 220.6 | 115 | 51 | 1.3 | 0.9 | >65 | 41 | 0.4 | 147.1 | 0.3 | 31 | 190.2 | 1.9 | 86.3 | 7.1 | 175.9 | 134.8 | 0.4 | 280.8 | 192 | Mortality [11]: 4 day of death; Max tolerated dose (Mus musculus [21]): 7.4 mg/kg; Activity (Mus musculus [22]): 1.3; Activity (Mus musculus [23]): 5; Activity (Mus musculus [24]): 0.3; Activity (Mus musculus [25]): 3.4; Activity (Mus musculus [26]): 1.9; Activity (Mus musculus [27]): 1.5; Max tolerated dose (Mus musculus [28]): >4.9 mg/kg; Max tolerated dose (Mus musculus [29]): 6.3 mg/kg; Activity (Mus musculus [30]): 36; Max tolerated dose (Mus musculus [31]): 9.4 mg/kg; Activity (Mus musculus [32]): 2
2 | CC(/C=C/C=C(\C)c1ccc2c(c1)C(C)(C)CCO2)=C\C(=O)O | 732.4 | 115.7 | >65 | 1.6 | 1.5 | >65 | 61 | 0 | >207.1 | 0.3 | 50 | >414.2 | 3.3 | 91.9 | 2.7 | 167.3 | 136.8 | 0.3 | 952.8 | 208.2 | Activity (Mus musculus [33]): inactive; Activity (Mus musculus [34]): inactive; Activity (Mus musculus [35]): inactive; Activity (Mus musculus [36]): inactive; Activity (Mus musculus [37]): inactive; Activity (Mus musculus [38]): 156.8; Max tolerated dose (Mus musculus [21]): 24.4 mg/kg; Activity (Mus musculus [22]): 1; Activity (Mus musculus [23]): 2.5; Activity (Mus musculus [24]): 0.3; Activity (Mus musculus [39]): 96.8; Activity (Mus musculus [25]): 0.6; Activity (Mus musculus [26]): 3.2; Activity (Mus musculus [27]): 1.6; Max tolerated dose (Mus musculus [28]): >6.9 mg/kg; Max tolerated dose (Mus musculus [29]): >13.8 mg/kg; Activity (Mus musculus [30]): 53; Max tolerated dose (Mus musculus [31]): 31.8 mg/kg; Activity (Mus musculus [40]): 179.4; Activity (Mus musculus [32]): 2.9
